Measured values pooled from the literature.
pEC50, pIC50: −log10 of the molar value.
Organism: Severe acute respiratory syndrome coronavirus 2

Compound	assay	system	conditions	quantity	value
CC(C)=CCc1c(O)ccc(C(=O)/C=C/c2ccc(O)cc2)c1O	cytopathic effect	Vero C1008	6.25 µM	inhibition	0%
CN1CCN(CCc2ccc(Cl)c(Cl)c2)CC1	viral replication, inhibitor	A549-ACE2	–	pIC50	5.60
Cc1ccc(NC(=O)c2cc3c(=O)n4cccc(C)c4nc3n2C)cc1Cl	viral replication	Vero	1 nM	inhibition	8.11%
Fc1ccc(-n2cc(CCCCN3CCC4(CC3)OCc3ccccc34)c3ccccc32)cc1	viral replication	Vero C1008	–	pIC50	6.23
COC(=O)Nc1nc2cc(C3(O)c4ccccc4C(=O)N3c3cc(Cl)ccc3C)ccc2[nH]1 (centres unmarked)	viral replication, inhibitor	Vero C1008	1 µM	inhibition	40.3%
[2H]C([2H])(c1cc(F)c(F)cc1F)n1c(=O)n(Cc2ncn(C)n2)c(=O)[nH]/c1=N\c1cc2cn(C)nc2cc1Cl	viral replication, inhibitor, qPCR	–	48 h	pEC50	7.62
CCCN(CCC)c1cc(C)nc2c(-c3cnc(N(C)C)cc3C)c(C)nn12	viral replication, inhibitor	Vero C1008	1 µM	inhibition	60%
O=C(Nc1ccccc1F)c1cc2c(=O)n3ccccc3nc2n1Cc1ccccc1	viral replication	Vero	0.1 µM	inhibition	87.2%
OC(CCN1CCCCC1)(c1ccccc1)C1CCCCC1 (centres unmarked)	viral replication	A549-ACE2	–	pIC50	5.50
Cc1cccn2c(=O)c3cc(C(=O)Nc4ccc(N(C)C)cc4)n(C)c3nc12	viral replication	Vero	10 nM	inhibition	7.3%
CCCCCCCCCCCCCCCCCCOC[C@H](COP(=O)(O)OC[C@H]1O[C@@](C#N)(c2ccc3c(N)ncnn23)[C@H](O)[C@@H]1O)OCc1ccccc1	viral replication, inhibitor, qPCR	Vero C1008	–	pEC50	6.85
CCC(CC)COC(=O)[C@H](C)N[P@](=O)(OC[C@H]1O[C@@](C#N)(c2ccc3c(N)ncnn23)[C@H](O)[C@@H]1O)Oc1ccccc1	viral replication	Vero	10 µM	inhibition	98%
COc1ccc(C[C@@H]2c3cc(Oc4cc(C[C@@H]5c6cc(O)c(OC)cc6CCN5C)ccc4O)c(OC)cc3CCN2C)cc1	cytopathic effect	Vero C1008	1.562 µM	inhibition	0%
Cn1c(C(=O)Nc2ccc(Cl)cc2)cc2c(=O)n3ccccc3nc21	viral replication	Vero	10 µM	inhibition	91.8%
O=C(/C=C/c1ccc(O)c(O)c1/C=C/c1ccc(O)c(O)c1)O[C@H](Cc1ccc(O)c(O)c1)C(=O)O	cytopathic effect, inhibitor	Vero C1008	12.5 µM	inhibition	0%
CCCCCCCCCCCCCCCCCCOCCOP(=O)(O)OC[C@H]1O[C@@](C#N)(c2ccc3c(N)ncnn23)[C@H](O)[C@@H]1O	viral replication, inhibitor, qPCR	Vero C1008	–	pEC50	6.52
O=C(O[C@@H]1Cc2c(O)cc(O)cc2O[C@@H]1c1cc(O)c(O)c(O)c1)c1cc(O)c(O)c(O)c1	cytopathic effect	Vero C1008	1.562 µM	inhibition	0%
CCOC(=O)c1[nH]c2cc(OC)c(OC)cc2c1CCN1CCN(c2ccccc2)CC1	viral replication, inhibitor	Vero C1008	1 µM	inhibition	52.8%
C=C[C@@](C)(/C=C/c1ccc(O)cc1)CCC=C(C)C	cytopathic effect	Vero C1008	3.125 µM	inhibition	0%
CC(=O)c1cccc(NC(=O)c2cc3c(=O)n4ccccc4nc3n2C)c1	viral replication	Vero	1 µM	inhibition	93.7%
